The target in data set [1] is Voltage-gated inwardly rectifying potassium channel KCNH2 (Homo sapiens, UniProt Q12809). In words: Displacement of labeled MK-499 from cloned hERG channel expressed in HEK cells. It is filed as cell-based, HEK293. (In general: hERG is a cardiac potassium channel; its block is linked to QT prolongation.)
Another data set has as its target Substance-P receptor (Homo sapiens, UniProt P25103). The data set can be described thus: Displacement of [125I] labeled substance P from human cloned NK1 receptor expressed in CHO cells. In kind it is cell-based. The procedure, abridged:
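Radioligand displacement assay: [¹²⁵I]-labelled substance P bound to cloned human NK1 receptor expressed in CHO cells, measured as the concentration giving IC50; mean ± SD of three determinations.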
In general terms: In a radioligand displacement assay an active substance lowers the binding of a labelled ligand.

For data set [2], the system named is Gerbil, jird. The data set can be described thus: Inhibition of GR-73632-induced foot tapping in gerbil at 3 mg/kg, po after 1 hr. In kind it is functional, Meriones. On the set-up: Activity: scale not given: the % may be the effect or the level left. Particulars: for Activity: dose 3 mg/kg; for ED50: Meriones, 1 h, read-out: ID50 (the source's name). The procedure, abridged: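 Gerbils dosed orally 1 h before central challenge with the NK1 agonist GR73632, with foot-tapping scored. Plasma drug level at 1 h measured by LC–MS/MS after protein precipitation.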

In data set [3] the test system is Gerbil, jird. In words: Inhibition of GR-73632-induced foot tapping in po dosed gerbil after 1 hr. In kind it is functional. To be noted: Meriones, read-out: ID50 (the source's name). The procedure, abridged: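 Gerbils dosed orally 1 h before central challenge with the NK1 agonist GR73632, with foot-tapping scored. […] Plasma drug level at 1 h measured by LC–MS/MS after protein precipitation.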

The nature of data set [4]: Clearance in rat. In kind it is ADME, organism-based. Particulars: in vivo.
Data set [5] is described as follows: Half life in rat. To be noted: in vivo. In kind it is ADME, organism-based.

These results are taken from ChEMBL document CHEMBL1147801, “NK1 antagonists based on seven membered lactam scaffolds” (Bioorg Med Chem Lett, 2006).

Substance-P receptor, sequence (P25103 whole entry): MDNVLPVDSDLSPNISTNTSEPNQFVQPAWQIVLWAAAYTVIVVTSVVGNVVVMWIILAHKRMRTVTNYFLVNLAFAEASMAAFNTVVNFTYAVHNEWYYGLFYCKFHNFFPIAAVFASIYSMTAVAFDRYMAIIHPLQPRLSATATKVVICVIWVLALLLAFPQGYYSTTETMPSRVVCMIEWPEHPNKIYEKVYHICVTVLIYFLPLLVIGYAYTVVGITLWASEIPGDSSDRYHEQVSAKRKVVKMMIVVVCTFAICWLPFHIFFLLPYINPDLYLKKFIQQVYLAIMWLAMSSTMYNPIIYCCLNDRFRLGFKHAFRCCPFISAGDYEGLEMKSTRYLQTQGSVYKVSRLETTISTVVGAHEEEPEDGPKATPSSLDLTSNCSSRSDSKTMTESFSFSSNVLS
Voltage-gated inwardly rectifying potassium channel KCNH2, sequence (Q12809 whole entry): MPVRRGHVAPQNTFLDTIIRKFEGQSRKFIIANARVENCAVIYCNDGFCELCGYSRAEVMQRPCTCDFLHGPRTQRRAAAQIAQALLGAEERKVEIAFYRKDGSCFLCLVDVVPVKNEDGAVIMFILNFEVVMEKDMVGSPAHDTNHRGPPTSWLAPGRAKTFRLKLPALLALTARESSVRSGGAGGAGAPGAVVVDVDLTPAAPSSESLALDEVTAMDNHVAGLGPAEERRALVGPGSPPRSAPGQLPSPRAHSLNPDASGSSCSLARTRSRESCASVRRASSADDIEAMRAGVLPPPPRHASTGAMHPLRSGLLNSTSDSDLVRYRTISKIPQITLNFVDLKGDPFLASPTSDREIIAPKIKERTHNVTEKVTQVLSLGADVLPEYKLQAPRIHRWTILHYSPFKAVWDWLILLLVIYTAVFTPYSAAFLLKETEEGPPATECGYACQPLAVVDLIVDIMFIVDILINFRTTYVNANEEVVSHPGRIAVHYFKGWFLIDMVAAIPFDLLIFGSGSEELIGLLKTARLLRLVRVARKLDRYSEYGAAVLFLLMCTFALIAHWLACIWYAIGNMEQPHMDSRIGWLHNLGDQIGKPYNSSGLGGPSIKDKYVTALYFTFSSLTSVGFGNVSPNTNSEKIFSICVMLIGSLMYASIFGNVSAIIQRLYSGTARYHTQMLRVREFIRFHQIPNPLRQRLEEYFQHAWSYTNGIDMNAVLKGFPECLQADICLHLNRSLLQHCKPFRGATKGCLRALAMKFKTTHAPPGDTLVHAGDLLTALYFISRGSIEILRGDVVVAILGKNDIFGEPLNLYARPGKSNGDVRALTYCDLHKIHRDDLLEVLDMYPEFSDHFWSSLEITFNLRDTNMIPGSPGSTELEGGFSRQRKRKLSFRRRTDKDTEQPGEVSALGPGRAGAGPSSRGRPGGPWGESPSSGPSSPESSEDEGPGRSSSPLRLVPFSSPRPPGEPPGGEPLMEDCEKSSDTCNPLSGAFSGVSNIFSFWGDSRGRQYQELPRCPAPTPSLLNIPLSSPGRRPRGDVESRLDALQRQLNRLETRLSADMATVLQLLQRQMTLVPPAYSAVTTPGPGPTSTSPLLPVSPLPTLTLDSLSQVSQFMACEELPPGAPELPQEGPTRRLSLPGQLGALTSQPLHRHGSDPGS

A word on the Ki: it is a dissociation constant, usually derived from enzyme kinetics or from competition with a known ligand. Turning to `C[C@@H](O[C@H]1CCC(=O)N(C)[C@@H](C)[C@@H]1c1ccc(F)cc1)c1cc(C(F)(F)F)cc(C(F)(F)F)c1`, in data set [1], affinity was put at a Ki of 6700 nM.
Broadly, the IC50 is the concentration at which inhibition is half-maximal. `C[C@@H]1C[C@H](O[C@H](C)c2cc(C(F)(F)F)cc(C(F)(F)F)c2)[C@@H](c2ccc(F)cc2)CC(=O)N1` had an IC50 at Substance-P receptor of 0.41 nM. The compound further returned an Activity in the data set with Gerbil, jird [2] of 64%.
In the case of `C[C@@H]1C[C@H](O[C@H](C)c2cc(C(F)(F)F)cc(C(F)(F)F)c2)[C@@H](c2ccc(F)cc2)CNC1=O`, the IC50 at Substance-P receptor is 0.23 nM. This compound showed a Ki in data set [1] of 2400 nM.
At Substance-P receptor, `C[C@@H](O[C@H]1CCn2c(O)nnc2C[C@@H]1c1ccc(F)cc1)c1cc(C(F)(F)F)cc(C(F)(F)F)c1` came in with an IC50 of 0.22 nM. For the same compound, in data set [1], the Ki is over 9000 nM. Further, the ED50 with Gerbil, jird [2] was 0.8 mg/kg.
As to `C[C@@H](O[C@H]1CCc2nccn2C[C@@H]1c1ccc(F)cc1)c1cc(C(F)(F)F)cc(C(F)(F)F)c1`, the IC50 on Substance-P receptor is 0.28 nM. Besides, the Activity in the data set on Gerbil, jird [2] came to 4%.
For `C[C@@H]1C[C@H](O[C@H](C)c2cc(C(F)(F)F)cc(C(F)(F)F)c2)[C@@H](c2ccc(F)cc2)CN(C)C1=O`, in the data set on Gerbil, jird [2], the Activity is 5%.
On Substance-P receptor, `C[C@@H](O[C@H]1CCNC(=O)C[C@@H]1c1ccc(F)cc1)c1cc(C(F)(F)F)cc(C(F)(F)F)c1` registered an IC50 of 0.64 nM. The same compound gave a Ki in data set [1] of over 9000 nM. The compound also gave an Activity in the data set on Gerbil, jird [2] of 0%.
In turn, `C[C@@H](O[C@H]1CCn2ccnc2C[C@@H]1c1ccc(F)cc1)c1cc(C(F)(F)F)cc(C(F)(F)F)c1` showed a Ki in data set [1] of 1400 nM. This compound had an Activity in the data set on Gerbil, jird [2] of 0%.
Usually clearance stands for the rate of elimination divided by the concentration. Usually half-life stands for the time in which the quantity being followed falls by half. For the compound `C[C@@H](O[C@H]1CCC(=O)NC[C@@H]1c1ccc(F)cc1)c1cc(C(F)(F)F)cc(C(F)(F)F)c1`, the IC50 on Substance-P receptor amounted to 0.14 nM. Also, the Ki in data set [1] is over 9000 nM. Besides, in the data set on Gerbil, jird [3], the ED50 came to 1.06 mg/kg. The compound further returned a clearance in data set [4] of 33 mL/min/kg. The half-life in data set [5] was 5.6 h.
At Substance-P receptor, `C[C@@H](O[C@H]1CCN(C)C(=O)C[C@@H]1c1ccc(F)cc1)c1cc(C(F)(F)F)cc(C(F)(F)F)c1` registered an IC50 of 0.53 nM. Besides, the Ki in data set [1] was over 9000 nM.
`C[C@@H]1C[C@H](O[C@H](C)c2cc(C(F)(F)F)cc(C(F)(F)F)c2)[C@@H](c2ccc(F)cc2)CC(=O)N1C` came in with an IC50 on Substance-P receptor of 0.49 nM. Besides, in data set [1], the Ki was over 9000 nM. Besides, the Activity with Gerbil, jird [2] is 8%.
With `C[C@@H]1NC(=O)CC[C@H](O[C@H](C)c2cc(C(F)(F)F)cc(C(F)(F)F)c2)[C@H]1c1ccc(F)cc1`, the Ki in data set [1] is over 9000 nM.
Turning to `C[C@@H](O[C@H]1CCC(=O)N(C)C[C@@H]1c1ccc(F)cc1)c1cc(C(F)(F)F)cc(C(F)(F)F)c1`, the IC50 at Substance-P receptor worked out at 0.12 nM. Moreover, the ED50 with Gerbil, jird [2] is 0.64 mg/kg.
